According to publication PMC7894357 (Chemmedchem, 2020):

Legend:
HIV‐2 = format: cell-based; conditions: CEM-TK(-), read-out: EC50 CEM/TK− HIV‐1
Procedure, shortened: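 CEM/TK⁻ cells (~3×10⁵ cells/mL) were infected with HIV‑1(III_B) or HIV‑2(ROD) at 100 CCID₅₀/mL and cultured with serial dilutions of test compound. After 4–5 days at 37 °C in humidified CO₂, giant (syncytium) cell formation was scored microscopically. EC50 is the concentration that halves giant cell formation. Values are mean ±SD of n=2–3 independent experiments.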

[1] = Cytotoxicity: inhibition of CD4+ T-cell; format: cell-based; conditions: human, CEM/0 cells (CD4+ T cells)
[2] = symmetric TriPPPro-compounds, PB pH 7.3; cited from earlier work
[3] = previous work; cited from earlier work

In the case of `Cc1cn([C@H]2C=C[C@@H](CO)O2)c(=O)[nH]c1=O` [d4T 1, 3'‐deoxy‐2',3'‐didehydrothymidine], the EC50 (HIV‐2) is reported as greater than 50 µM and the CC50 [1] is reported as greater than 50 µM.
For `CCCCCCCCCC(=O)Oc1ccc(COP(=O)(OCc2ccc(OC(=O)CCCCCCCCC)cc2)OP(=O)(O)OP(=O)(O)OC[C@@H]2C=C[C@H](n3cc(C)c(=O)[nH]c3=O)O2)cc1` [γ‐(AB−C9,AB−C9)‐d4TTP], the “half-life in PB (t1/2)” value [2] is listed as 44 h and the “half-life in CEM/0 cell extracts (t1/2)” value [3] is listed as 2.8 h.
In the case of γ‐(AB−C4,AB−C4)‐d4TTP, the “half-life in PB (t1/2)” value [2] is listed as 22 h and the “half-life in CEM/0 cell extracts (t1/2)” value [3] is listed as 0.43 h.
